Assay outcomes (PubChem)
Tb hexokinase: T. brucei hexokinase 1 inhibition; recombinant TbHK1, G6PDH-coupled NADH A340; inhibition, % at 10 µM; 220,000 tested, 0.11% active; AID 1430;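 active = inhibition of 50% or more in the single-dose primary screen; inactive = inhibition below 50%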
thrombin 1536: inhibitors of human thrombin; P00734; alpha-thrombin, Boc-VPR-AMC fluorogenic substrate cleavage; inhibition, % at 5 µM; 220,000 tested, 0.26% active;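 active = inhibition at or above 40%; inactive = inhibition below 40%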;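 note: 0% = enzyme with no compound and 100% = wells without enzyme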
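Material: human alpha-thrombin enzyme / Medium: pH 7.5 Tris (50 mM) with NaCl 150 mM, Tween 20 0.05% / Compound: single-point dosing at 5 µM, 0.2% DMSO / Incubation: enzyme reaction carried out at room temperature / Detection: AMC fluorescence, 355/460 nm / Read-out basis: percent inhibition scaled between no-compound controls and no-enzyme blanks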
KLK5 inh: inhibitors of human kallikrein 5; recombinant hK5, fluorogenic AMC substrate cleavage; inhibition, % at 5 µM; 210,000 tested, 0.59% active; AID 873;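 active = inhibition of 40% or more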;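 note: 0% = enzyme controls without compound and 100% = no-enzyme blanks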
FXIIa inh: inhibitors of human coagulation factor XIIa; P00748; purified FXIIa, Boc-QGR-AMC fluorogenic substrate, 2 h; inhibition, % at 5 µM; 220,000 tested, 0.3% active; in the data active = inhibition above about 40%;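 note: 0% = enzyme with no compound and 100% = blank without enzyme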
FXIa inh 1536: factor XIa (human) inhibition | 220,000 tested, 0.14% active | P03951 | purified FXIa, Boc-Glu-Ala-Arg-AMC fluorogenic substrate | inhibition, % at 5 µM;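 active = inhibition of at least 40%; inactive = inhibition below 40%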;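 note: fluorescence of freed AMC excited at 355 nm; 0% = enzyme without compound and 100% = no enzyme blank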
Target sequence (P03951 19-387 limits assumed): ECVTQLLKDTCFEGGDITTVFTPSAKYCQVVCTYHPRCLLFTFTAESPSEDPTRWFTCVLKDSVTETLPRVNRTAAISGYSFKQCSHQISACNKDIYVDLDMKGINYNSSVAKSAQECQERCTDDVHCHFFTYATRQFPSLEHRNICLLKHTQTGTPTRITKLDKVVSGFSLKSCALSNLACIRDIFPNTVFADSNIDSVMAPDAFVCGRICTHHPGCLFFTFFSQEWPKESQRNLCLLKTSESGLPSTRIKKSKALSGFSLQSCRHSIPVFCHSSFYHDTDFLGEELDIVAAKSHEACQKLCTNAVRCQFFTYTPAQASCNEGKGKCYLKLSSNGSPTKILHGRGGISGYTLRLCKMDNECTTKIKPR
Target sequence (P03951 388-625 limits assumed): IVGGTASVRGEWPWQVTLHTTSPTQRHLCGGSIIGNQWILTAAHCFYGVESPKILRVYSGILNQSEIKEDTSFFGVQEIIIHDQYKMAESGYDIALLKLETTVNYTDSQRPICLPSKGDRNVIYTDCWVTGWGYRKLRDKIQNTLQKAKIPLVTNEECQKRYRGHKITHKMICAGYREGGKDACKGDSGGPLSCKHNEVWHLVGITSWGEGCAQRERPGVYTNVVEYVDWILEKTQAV
The depositor's hits bear a star; x = no result shown; ! = not active in a repeat. Rows were chosen to be rich in hits. Some 1.1% of all compounds tested hit in one or more screens of this group.

SMILES	Tb hexokinase	thrombin 1536	KLK5 inh	FXIIa inh	FXIa inh 1536
CCCCOc1ccc(-c2nnn(C(C)C(=O)OCC)n2)cc1 (centres undefined)	-3	-1	5	11	4
CC(C)(C)C(=O)Nc1ccccc1C(=O)NCCCn1ccnc1	2	-3	-2	5	-1
CCOc1cc2c(C#N)c(N3CCOCC3)nc(N)c2c(N)n1	x	2	110*	0	-3
C=CCNc1nc(NC(C)(C)CO)nc(OC)n1	7	0	-9	30	46*
CCOC(=O)N1CCN(C(=O)c2cnn3c(C)c(Cc4ccc(C)cc4)c(C)nc23)CC1	0	10	63*	21	4
CC(OC(=O)CC1CC2CCC1C2)C(=O)Nc1ccc(N2CCOCC2)cc1 (centres undefined)	-3	-11	-1	6	-1
CN(C)/C(CN1CCN(C=O)CC1)=C1\N=C(c2ccccc2)OC1=O	-36	9	66*	2	4
Cc1ccc(C(=O)NCC(=O)OC(C)C(=O)Nc2ccc(N3CCOCC3)cc2)s1 (centres undefined)	1	5	77*	82*	44*
COC(=O)CN(C)C(=O)CC1C(=O)NCCN1CC(C)(C)C (centres undefined)	3	-2	-3	5	-2
CC(=O)c1c(C)nn(C(=O)c2cccs2)c1C	1	10	56*	15	8
COC(=O)c1ccccc1NC(=O)C1CC(=O)N(c2ccc(F)cc2)C1 (centres undefined)	-3	50*	89*	29	9
CC(=O)c1ccc(NC(=S)Nc2cccc3cnccc23)cc1	-20	19	13	11	65*
O=C(O)c1cccc(N2C(=O)C3C4C=CC(C4=C(c4ccccc4)c4ccccc4)C3C2=O)c1 (centres undefined)	22	x	1	14	8
COCCNC(=S)NN=C1CCC(c2ccccc2)CC1 (centres undefined)	-1	-3	-2	5	-3
COc1ccc(CCn2c(C)cc(C(=O)CCl)c2C)cc1OC	5	x	24	103*	30
COC(=O)c1cccc(N2CCCC2=O)c1	2	16	45*	25	32
O=c1/c(=C/c2ccc(O)c([N+](=O)[O-])c2)sc2nc3ccccc3n12	78*	-11	0	6	4
Cc1cccc(N2C(=O)CS/C2=N\NC(=O)c2cccnc2)c1C	-2	-4	0	8	-2
Cc1ccc(N2CC(C(=O)N/N=C/c3cccc([N+](=O)[O-])c3)CC2=O)cc1 (centres undefined)	-4	104*	33	17	5
Cc1cccc(OCC(O)CN2CC3(C)CC2CC(C)(C)C3)c1 (centres undefined)	5	3	-10	12	64*
CCCn1c(NCc2cccs2)nc2ccccc21	-2	17	56*	24	9
CCCCn1nnc(NC(=O)COc2ccc(Cl)c(C)c2)n1	1	10	104*	7	0
CCCc1cc2c(cc1NS(=O)(=O)c1ccc(CCNC(C)=O)cc1)OCO2	-3	-5	-3	6	-1
Cc1cc(NC(=O)COc2nnc(-c3ccccc3)c3ccccc23)no1	17	13	58*	23	7
C/C(=N\Nc1ccc(Cl)c(C(=O)O)c1)c1cccc([N+](=O)[O-])c1	2	56*	32	32	39
SMILES	Tb hexokinase	thrombin 1536	KLK5 inh	FXIIa inh	FXIa inh 1536
COc1ccc(/C=N\NS(=O)(=O)c2ccc(Br)cc2)cc1COc1ccccc1[N+](=O)[O-]	-11	8	-2	30	22
O=C(Nc1ccc(N2CCOCC2)cc1)c1cnsn1	-6	13	51*	6	2
O=C(COC(=O)c1c2ccccc2cc2ccccc12)Nc1ncc(C(F)(F)F)cc1Cl	-15	8	59*	0	15
N#C/C(=C\c1ccncc1)c1nc2ccccc2[nH]1	-29	-7	-5	1	-1
COC(=O)C(Cc1ccc(OC(=O)c2ccc(C)cc2)cc1)N1Cc2ccccc2C1=O (centres undefined)	3	-11	-31	32	-2
Cc1cnc(NC(=O)c2sc(Nc3ccccc3)nc2N)o1	-46	-2	3	5	2
COc1ccc(S(=O)(=O)N(CCc2ccccc2)CC(N)=O)cc1	5	7	0	4	-6
COc1ccc(CNc2nc(-c3cccnc3)nn2C(=O)C(C)C)cc1	2	99*	-15	3	-2
Cc1csc(SC(C)C(=O)NCc2ccc3c(c2)OCO3)n1 (centres undefined)	3	-13	3	6	1
Cc1cc(F)ccc1N1CCC(N2CCN(C(C)C)C(CCO)C2)CC1 (centres undefined)	1	-4	12	3	0
COc1cc(-c2nnc(COC(=O)c3c4c(nc5ccccc35)CCCC4)o2)cc(OC)c1OC	-14	3	-20	9	1
COc1ccccc1C(=O)OCc1nc(N)nc(Nc2ccccc2C)n1	-3	-15	-7	0	-6
Cc1cc(C)cc(NC(=O)CSc2nnc(-c3ccccc3C)o2)c1	3	17	54*	-5	6
Clc1ccc(Cc2noc(CN3CCN(c4ccccc4)CC3)n2)c(Cl)c1	-7	25	19	15	19
COc1ccccc1C1C=C(c2ccc(Cl)cc2)Nc2nc(N3C(=O)CCC3=O)nn21 (centres undefined)	-7	50*	-34	13	3
O=C(CSc1ncnc2sccc12)Nc1ccccc1	2	-8	-4	9	0
COC(=O)c1c(NC(=O)c2c(-c3ccccc3Cl)noc2C)sc2c1CCC2	-17	2	-24	41*	-13
COc1ccccc1NC(=O)Cn1nnc(-c2ccccc2NC(=O)c2cc3ccccc3oc2=O)n1	-22	-2	1	4	-1
CC(=O)NC(C)c1ccc(Cl)c(Cl)c1 (centres undefined)	-4	16	68*	0	14
Cc1ccc(CSCC(=O)Nc2ccc3c(c2)OCO3)cc1	0	-3	46*	26	17
O=c1c2ccccc2sn1-c1cc(S(=O)(=O)N2CCOCC2)ccc1N1CCOCC1	50*	0	-7	10	-9
NC(Cc1ccc2nsnc2c1)C(=O)O (centres undefined)	-8	x	x	x	x
Cc1cc(C)c2c(=O)[nH]c(SCC(=O)c3ccc(F)c(C)c3)nc2n1	4	-7	1	6	-1
Cc1nc(SCc2ccccc2)c2ccsc2n1	7	20	56*	57*	29
COc1cc(C(=O)OCC(C)=O)ccc1OCc1c(C)noc1C	9	x	42*	38	42*
SMILES	Tb hexokinase	thrombin 1536	KLK5 inh	FXIIa inh	FXIa inh 1536
CC(=O)Nc1cc(O)cc(O)c1	0	-3	-1	4	0
CN(C(=O)Cn1cccc1C1=NC(c2ccccc2)CO1)c1ccccc1 (centres undefined)	4	-4	-2	14	-2
CC1OC2(OC1C)C(=O)Nc1ccccc12 (centres undefined)	0	1	-1	30	6
S=C1NC2=C(C(c3ccc(Br)cc3)N1)N1CCC2CC1 (centres undefined)	-2	20	76*	23	3
COc1cccc(OC)c1CC1SC(=O)NC1=O (centres undefined)	-4	-6	9	7	-2
O=C(NNc1cc(Cl)ccc1Cl)c1cccs1	-4	35	55*	18	24
Cc1ccc(N=Cc2c(O)n(-c3ccc4c(c3)OCO4)c(=O)c3ccccc23)cc1	0	1	2	43*	-3
